From PubChem BioAssay
A selection: hits, their analogues and other compounds. The true share with any hit is near 1.7%.
DNMT1 block – DNMT1 (human) enzyme inhibition; P26358; DNMT1 molecular beacon, Hinp1I cleavage, fluorescence; inhibition (reported as % activation of signal), % at 10 µM; actives 0.83% (n = 360,000); AID 588458; in the data active = inhibition above about 50%
Target sequence (P26358 504-1616 limits assumed): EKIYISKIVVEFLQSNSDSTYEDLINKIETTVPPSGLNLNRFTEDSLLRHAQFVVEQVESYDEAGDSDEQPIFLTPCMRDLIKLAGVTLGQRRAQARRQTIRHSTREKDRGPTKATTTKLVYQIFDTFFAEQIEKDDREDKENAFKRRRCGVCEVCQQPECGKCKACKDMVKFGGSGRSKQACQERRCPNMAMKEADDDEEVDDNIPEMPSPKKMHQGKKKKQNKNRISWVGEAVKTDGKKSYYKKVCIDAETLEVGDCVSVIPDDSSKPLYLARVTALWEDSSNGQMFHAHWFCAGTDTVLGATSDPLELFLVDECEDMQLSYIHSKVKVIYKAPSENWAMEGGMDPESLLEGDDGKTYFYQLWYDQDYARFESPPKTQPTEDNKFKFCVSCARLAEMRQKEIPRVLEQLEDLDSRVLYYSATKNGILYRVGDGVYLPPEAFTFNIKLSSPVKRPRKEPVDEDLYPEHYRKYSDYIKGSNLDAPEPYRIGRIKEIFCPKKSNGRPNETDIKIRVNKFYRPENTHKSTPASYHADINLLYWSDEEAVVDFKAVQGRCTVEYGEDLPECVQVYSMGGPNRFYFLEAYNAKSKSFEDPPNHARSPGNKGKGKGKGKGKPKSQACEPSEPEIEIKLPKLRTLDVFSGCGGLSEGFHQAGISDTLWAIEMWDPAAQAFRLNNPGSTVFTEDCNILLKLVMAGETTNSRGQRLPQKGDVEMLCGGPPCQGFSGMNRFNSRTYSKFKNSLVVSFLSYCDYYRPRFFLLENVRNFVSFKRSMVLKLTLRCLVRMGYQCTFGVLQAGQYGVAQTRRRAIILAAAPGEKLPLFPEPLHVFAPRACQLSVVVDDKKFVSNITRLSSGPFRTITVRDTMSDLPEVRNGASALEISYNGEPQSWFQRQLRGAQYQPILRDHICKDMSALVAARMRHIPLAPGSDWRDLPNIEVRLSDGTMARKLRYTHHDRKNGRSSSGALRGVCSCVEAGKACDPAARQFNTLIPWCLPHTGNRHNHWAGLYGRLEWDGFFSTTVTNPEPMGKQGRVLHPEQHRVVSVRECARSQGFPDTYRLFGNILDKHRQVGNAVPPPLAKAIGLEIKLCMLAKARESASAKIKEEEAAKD
SUMO1 PPI mod – SUMO1-SIM interaction modulation. P63165. SUMO1 binding to a labelled peptide, TR-FRET, 1 h. inhibition, % at 20 µM. actives 0.33% (n = 360,000); in the data active = inhibition above about 37%
Scp1 inh – Scp-1 (human) phosphatase inhibition; actives 0.88% (n = 340,000); inhibition, % at 20 µM; Recombinant Scp1, phosphopeptide, malachite green phosphate absorbance;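 active = inhibition above about 50% at 20 µM, limit read from the data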;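 note: plate controls were DMSO wells with enzyme for no effect and wells lacking enzyme for full effect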
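Incubation: 45 min enzyme reaction at room temperature / System: truncated SCP-1 phosphatase (76-261aa) / Reagent: Phospho 17-mer peptide substrate / Buffer or medium: Acidic Tris acetate buffer with magnesium and detergent / Signal: absorbance at 630 nm / Doses: one concentration, 20 µM, with 1.0% DMSO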
LMPTP block – LMPTP (human) inhibition; actives 0.22% (n = 360,000); inhibition, % at 20 µM; recombinant LMPTP-A, OMFP fluorogenic substrate, fluorescence intensity; P24666;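 active = compounds that cut the enzyme signal by at least half of the control window in the single-dose screen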;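 note: plate controls were DMSO wells with enzyme plus substrate for no effect and substrate without enzyme for full effect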
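Assay system: LMPTP-A phosphatase enzyme | Input: 0.625 nM enzyme | Also added: Fluorogenic phosphatase substrate OMFP at 400 µM final | Compound dosing: One test concentration per compound, 20 µM, with 3% DMSO overall | Schedule: 50 min enzyme reaction at room temperature, protected from light | Signal: Fluorescence intensity | Benchmarks: no-enzyme and uninhibited controls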
STEP inh – inhibitors of human striatal-enriched phosphatase STEP; P54829; recombinant STEP, OMFP fluorogenic substrate, fluorescence; actives 0.25% (n = 360,000); inhibition, % at 20 µM;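 active = inhibition at 20 µM, scaled per plate between control wells, above about 37%, limit read from the data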;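 note: 0% = DMSO with enzyme and substrate and 100% = substrate only without enzyme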
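System: isolated STEP enzyme; schedule: 20 min enzyme reaction at room temperature, protected from light; medium: Bis-Tris buffer pH 6.0, 2.5 mM DTT, 0.005% Tween 20; signal: fluorescence, 480/540 nm; dosing: single compound dose of 20 µM, 1% DMSO final; also added: OMFP substrate, 25 µM final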
DNMT1 confirm – confirmation of human DNMT1 inhibitors; shares compounds with DNMT1 block; DNMT1 molecular beacon HinP1I cleavage, fluorescence; inhibition, % at 10 µM; actives 8% (n = 2,300);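 active = average inhibition of at least 30% in the single-concentration confirmation test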
DNMT1 interf – counter-screen for DNMT1 inhibitors: spectral interference; shares compounds with DNMT1 block; DNMT1 molecular beacon spectral interference counterscreen, fluorescence 485/520; activation (fluorescence interference), % at 10 µM; actives 1% (n = 2,300);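 active = activation of at least 30% at 10 µM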;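 note: DNMT1 catalytic domain with a HinP1I cleavage step and a FAM/dabcyl DNA beacon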
An asterisk follows results filed as active; nt = not tested or not shown.

SMILES	DNMT1 block	SUMO1 PPI mod	Scp1 inh	LMPTP block	STEP inh	DNMT1 confirm	DNMT1 interf
O=S(=O)(Nc1ccc(-c2ccc(N3CCOCC3)nn2)cc1)c1ccc(Cl)c(Cl)c1	83*	-12	-1	3	4	5	5
Cn1nc([N+](=O)[O-])c2c(-c3nc4ccccc4s3)c(N)n(C3CCCCC3)c2c1=O	62*	-8	6	3	10	1	5
O=C(Cc1ccccc1)Nc1ccc(N2CCCC2)cc1	94*	-1	2	37	1	6	-4
C[C@H](CO)N1C[C@H](C)[C@@H](CN(C)C(=O)Nc2ccc3c(c2)OCO3)Oc2c(NC(=O)Cc3ccccc3)cccc2C1=O	3	3	7	-2	2	nt	nt
CC(=O)Nc1ccc(NC(=O)C(C)OC(=O)CSCc2cccc(Cl)c2)cc1 (stereo unspecified)	-6	7	-6	1	-5	nt	nt
COc1cccc(OC)c1C(=O)OCC(=O)NC1CCCCCC1	2	-2	-9	-2	-1	nt	nt
COC(=O)c1ccc(N2CCS(=O)(=O)CC2)cc1	59*	3	7	0	-5	2	4
O=C(CCN1C(=O)/C(=C\c2ccco2)SC1=S)Nc1ccc(C(=O)O)c(O)c1	91*	66*	80*	23	43*	16	0
COC(=O)c1ccc(CSc2nc3scc(-c4cccs4)c3c(=O)[nH]2)o1	80*	14	-5	2	4	7	1
COCCN1C2=C(C(=O)CC(C)(C)C2)C(c2ccc(OC)c(OC)c2)C2=C1CC(C)(C)CC2=O	1	-9	-3	0	-4	nt	nt
CC(C)c1onc(C(=O)NC(C)c2ccccc2)c1[N+](=O)[O-] (stereo unspecified)	92*	-4	-3	0	2	2	1
Cc1ccc(-n2cc3c(-c4cccc(Br)c4)nnc(C)c3n2)cc1	64*	1	13	7	-17	16	0
CC1(C)CC2CC(C)(CN2C(=O)COC(=O)CNC(=O)c2ccc(Cl)c(Cl)c2)C1 (stereo unspecified)	1	-1	-4	0	-2	nt	nt
Cc1ccc(NC(=O)c2noc3c2CCC3)cc1C	95*	8	78*	9	12	9	-2
CCC(C(=O)N1CCN(S(=O)(=O)c2ccc(F)cc2)CC1)c1ccccc1 (stereo unspecified)	1	1	38	1	-1	nt	nt
COc1ccc(/C=C/C(=O)NC(=S)Nc2ccc(S(=O)(=O)N=C(N)N)cc2)cc1OC	61*	1	4	5	1	1	-4
COc1ccc(-c2nnc(-c3ccc(F)cc3)o2)cc1	2	4	-15	1	-1	nt	nt
Cc1ccc2nc(SCC(=O)Nc3ccc(C)c(Cl)c3)nc(=O)n2c1	1	-2	-4	0	2	nt	nt
O=C1C2C3C=CC(C3)C2C(=O)N1Nc1ccc([N+](=O)[O-])cc1[N+](=O)[O-] (stereo unspecified)	-5	-33	-2	-3	0	nt	nt
CN(Cc1ccccc1NS(=O)(=O)c1ccc2ccccc2c1)C1CCCCC1	0	-5	0	0	-6	nt	nt
O=C(CCN1C(=O)/C(=C/c2ccco2)SC1=S)Nc1ccc(C(=O)O)c(O)c1	81*	47*	65*	22	48*	4	0
CS(=O)(=O)N(CC(=O)N1CCc2ccccc2C1)c1ccccc1Br	1	4	-2	0	-2	nt	nt
C=CCN(C(=O)c1csnn1)C(C(=O)NCc1ccc(F)cc1)c1ccccc1F (stereo unspecified)	54*	-5	-10	-1	1	2	5
N#CCSc1ccccc1NC(=O)COC(=O)CCN1C(=O)C2CC=CCC2C1=O (stereo unspecified)	-1	2	-2	0	-5	nt	nt
c1ccc2c(-c3nc4ccccc4[nH]3)cccc2c1	0	4	nt	0	-1	nt	nt
CC(C)NC(=O)C1(C)CSCC(=O)N1Cc1cccc(C(F)(F)F)c1 (stereo unspecified)	nt	1	nt	-1	nt	nt	nt
COc1cc(C2SCC(=O)N2Cc2ccccc2)ccc1O (stereo unspecified)	0	1	-10	0	-1	nt	nt
